High-throughput results: PubChem, several laboratories
Compounds with a hit are over-represented: about 1.8% of the library has one in this group of screens.
NR1D1 modulator: modulators of Rev-erb alpha DNA binding, primary screen, biochemical, FITC-DNA, fluorescence polarization, uHTS | Rev-erbα–FITC-DNA binding, 90 min | activity, % at 10 µM | Nuclear receptor subfamily 1 group D member 1 (Homo sapiens), P20393 | hit rate 0.79% among 370,000;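 active = activity above about 14%, limit read from the data; passing the limit was not always enough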;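 also: 0% = DMSO wells with 35 nM protein and 100% = DMSO wells with 750 nM protein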
Target sequence (P20393 whole entry, looked up): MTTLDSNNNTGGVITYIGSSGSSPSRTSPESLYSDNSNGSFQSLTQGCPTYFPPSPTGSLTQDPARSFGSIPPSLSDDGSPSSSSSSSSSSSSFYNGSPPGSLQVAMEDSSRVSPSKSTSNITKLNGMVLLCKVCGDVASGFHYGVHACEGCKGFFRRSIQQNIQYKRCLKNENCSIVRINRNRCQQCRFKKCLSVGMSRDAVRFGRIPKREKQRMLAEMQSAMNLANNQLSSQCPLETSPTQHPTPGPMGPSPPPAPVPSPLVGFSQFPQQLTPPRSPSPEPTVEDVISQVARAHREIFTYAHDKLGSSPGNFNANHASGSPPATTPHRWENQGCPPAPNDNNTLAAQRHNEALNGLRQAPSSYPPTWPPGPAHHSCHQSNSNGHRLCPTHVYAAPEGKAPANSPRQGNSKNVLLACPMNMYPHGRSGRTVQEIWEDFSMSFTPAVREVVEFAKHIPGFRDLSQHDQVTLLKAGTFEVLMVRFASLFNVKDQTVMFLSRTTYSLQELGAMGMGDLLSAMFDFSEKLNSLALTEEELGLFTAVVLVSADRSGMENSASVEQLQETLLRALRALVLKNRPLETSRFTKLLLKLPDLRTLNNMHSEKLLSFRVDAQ
NR2E3 ag-1: NR2E3 agonists in two-hybrid cells, primary screen, cell-based, luminescence, CHO-S, Gal4-NCOR/VP16-NR2E3. Photoreceptor-specific nuclear receptor (Homo sapiens), Q9Y5X4. luciferase. inhibition of corepressor binding, % at 3.98 µM. hit rate 0.35% among 360,000. AID 602229, 2012;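 active = inhibition above the mean of all tested compounds plus 3 SD, cut at about 70% in these data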;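 also: 0% = DMSO with NR2E3 transfected cells and 100% = cells lacking NR2E3 construct; higher means lower luciferase signal from less NR2E3 corepressor binding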
PG9 binder: binders of HIV-1 gp120 antibody PG9, primary screen, biochemical, TR-FRET; TR-FRET gp120-PG9 antibody binding; AID 624416, 2012; HIV-1 gp120 / PG9 antibody interaction; inhibition, % at 6.7 µM; hit rate 0.43% among 360,000; in the data active = inhibition above about 8.5%
NR2E3 ag-2: inhibitors of NR2E3-RetCOR corepressor binding, primary screen, NR2E3 agonist project, biochemical, TR-FRET, GST-NR2E3, biotin-RetCOR. 1536-well. hit rate 0.12% among 320,000. Photoreceptor-specific nuclear receptor (Homo sapiens), Q9Y5X4. AID 2300, 2010. inhibition of corepressor binding, % at 4.78 µM;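 active = percent inhibition above the cutoff of mean plus 3 SD of all tested compounds, set per screening campaign, cut at about 20% in these data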;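 also: 0% = DMSO wells and 100% = biotin wells as full block of FRET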
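Material: NR2E3–RetCOR corepressor complex | Quantity: 1.35 nM GST-tagged NR2E3 final | Schedule: 5 h at 4 °C | Replication: Singlicate compound wells | Reagent: RetCOR corepressor, biotinylated, 7 nM | Controls: Biotin wells as high control, 0.6% DMSO wells as low control | Signal: TR-FRET, Eu(K)-anti-GST donor, streptavidin-D2 acceptor, ex 340, em 617/671 nm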
GalR3 antagonist: GalR3 antagonists in HEK293 cells, primary screen, cell-based, fluorescence readout; inhibition, % at 3 µM; HEK293 GalR3-CNG cAMP membrane potential fluorescence; galR3 body fused to GalR1 C-terminus; hit rate 0.44% among 360,000; AID 651719, 2012;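 active = inhibition above the screen-wide average plus 3 SD, cut at about 13% in these data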;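 also: forskolin and galanin both at EC90 stimulate the cells; cAMP rise reported by CNG channel membrane potential dye signal; 0% = forskolin plus galanin with DMSO and 100% = forskolin alone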
NR2E3 ag confirm: NR2E3 agonists, confirmation, biochemical, TR-FRET; shares compounds with NR2E3 ag-2; cell-free NR2E3 corepressor release, 5 h; activation (reported as inhibition), % at 3.98 µM; hit rate 39% among 360; in the data active = activation above about 20%
PPARg-NCOR2 ctr: agonists of PPARg-NCOR2 corepressor interaction, counter-screen for NR2E3 agonist project, biochemical, TR-FRET. shares compounds with NR2E3 ag-2. TR-FRET PPARg-NCOR2 coregulator interaction. inhibition, % at 3.98 µM. hit rate 45% among 360. AID 504787, 2011; in the data active = inhibition above about 20%;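 also: 0% = DMSO vehicle and 100% = wells without protein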
* marks the source's active call; other numbers are inactive results; · = not tested or not shown.

SMILES | NR1D1 modulator | NR2E3 ag-1 | PG9 binder | NR2E3 ag-2 | GalR3 antagonist | NR2E3 ag confirm | PPARg-NCOR2 ctr
COC(=O)[C@]12CCCCC=C1N(Cc1ccc(OC)cc1)C(=O)[C@@H]2CC(=O)N1CCC(c2ccccc2)CC1 | 3.4 | · | · | · | · | · | ·
Cc1nn(C)c(C)c1S(=O)(=O)N(CC(=O)Nc1ccc2c(c1)OCO2)c1ccc(C(C)C)cc1 | -4.8 | 29.1 | 14.1* | -1.6 | 3.9 | · | ·
O=[N+]([O-])c1cc([N+](=O)[O-])c2oc(-c3ccccc3)c(Br)c2c1O | · | 100.2* | · | · | · | · | ·
O=C(NCC(c1ccccc1)c1ccccc1)[C@H](Cc1c[nH]c2ccccc12)NC1(C(=O)NC2CCCCC2)CCC1 | 5.4 | · | · | · | · | · | ·
C[C@@H]1NC(=O)N[C@@H]1CCCCCC(=O)O | -10.1 | -4.3 | 0.6 | 76.3* | -3.3 | 77.3* | 72.3*
O=C(Nc1scc(-c2ccccc2)c1C(=O)O)c1ccco1 | -1.3 | -67.2 | 0.1 | 2.9 | -4.5 | · | ·
Cc1cccc(C)c1NC(=O)CCCCCC1NC(=O)NC1C (centres undefined) | -3.9 | -4.4 | 0.9 | 47.4* | -4.0 | 34.9* | 2.5
C[C@@H]1OC(C2CCCCC2)N(C)[C@H]2C[C@H]3c4[nH]c5cccc(-c6ccccc6)c5c4CCN3C[C@@H]12 (some centres undefined) | 11.3 | · | · | · | · | · | ·
COc1cc(-c2csc(N3CCC(C(N)=O)CC3)n2)cc(OC)c1OC | -1.5 | · | · | · | · | · | ·
Cc1cn(S(=O)(=O)c2ccc(Br)c3ccccc23)cn1 | · | · | · | 31.0* | · | · | ·
Cc1ccc(NC(=O)CSc2nnc(-c3cnccn3)n2-c2ccccc2)cc1 | 18.9 | -4.5 | 16.1* | 4.6 | -4.7 | · | ·
CCOC(=O)c1cccc(NC(=O)CN(C)S(=O)(=O)c2cc3ccccc3s2)c1 | -5.1 | · | · | · | · | · | ·
Cc1ccc(-c2csc3nnc(SCC(=O)Nc4nsc(-c5ccccc5)n4)n23)cc1 | -1.0 | -11.7 | -1.2 | -0.9 | -4.7 | · | ·
O=C(NC(=S)Nc1ccccc1N1CCOCC1)c1sc2ccccc2c1Cl | 1.9 | -13.3 | -1.3 | 3.2 | -2.9 | · | ·
Nc1ccc2c(c1)C(=O)C(=O)c1ccccc1-2 | -21.1 | 69.8 | -41.6 | 19.6* | 0.8 | 8.7 | 48.3*
O=C(O)c1ccc2c(c1)C(=O)/C(=C\c1ccco1)C2=O | 10.1 | -24.7 | -1.6 | 38.1* | -6.9 | 10.1 | 26.4*
CC(C)C(=O)Oc1ccc(CO)cc1[C@H](CCN(C(C)C)C(C)C)c1ccccc1 | -4.5 | · | · | · | · | · | ·
CCCC1CCC2(CC1)CCC2OC(=S)NCc1cccc(OC)c1 (centres undefined) | 8.5 | · | · | · | · | · | ·
CN1CCCCC(NC(=O)c2ccccc2)C1=O (centres undefined) | -2.9 | · | 1.8 | · | -3.3 | · | ·
CCN(CC)C(=O)CC[C@@H]1CC[C@]2(CCCN(Cc3ccc(Br)cc3)C2)O1 | 2.7 | · | · | · | · | · | ·
N#Cc1ccc(NCCCN2CCC(C(O)(c3ccccc3)c3ccccc3)CC2)cc1 | 3.2 | · | · | · | · | · | ·
Cc1c(Cl)ccc2c(C(=O)O)cc(-c3ccccc3)nc12 | -2.0 | -5.0 | 4.5 | 3.3 | -5.4 | · | ·
NC[C@@H]1O[C@H](O[C@@H]2[C@@H](CO)OC(O[C@@H]3[C@@H](O)[C@H](N)C[C@H](N)[C@H]3O[C@@H]3O[C@H](CN)[C@@H](O)[C@H](O)[C@H]3N)[C@@H]2O)[C@H](N)[C@@H](O)[C@@H]1O (some centres undefined) | 5.6 | · | · | · | · | · | ·
O=C(CCCCCn1c(=S)[nH]c2cc3c(cc2c1=O)OCO3)N1CCN(C(=O)c2ccco2)CC1 | -1.4 | -15.6 | 11.8* | -93.0 | -5.4 | · | ·
Cn1nc(-c2ccc(Cl)cc2)nc2c(=O)n(C)c(=O)nc1-2 | · | · | · | 37.1* | · | 32.4* | 55.8*
SMILES | NR1D1 modulator | NR2E3 ag-1 | PG9 binder | NR2E3 ag-2 | GalR3 antagonist | NR2E3 ag confirm | PPARg-NCOR2 ctr
CN(C(=O)c1ccc(NC(=O)Cc2ccc(NC(=O)C3CCN(C(=O)C4CCCCC4)CC3)cc2)cc1)C1CC1 | -0.2 | -15.2 | 0.8 | 19.6* | 2.0 | -0.1 | -6.8
CC1NC(=O)NC1CCCCCC(=O)NCCc1ccccc1 (centres undefined) | -7.2 | -8.7 | -2.5 | 68.5* | -8.0 | 75.2* | 70.1*
Cc1cccc[n+]1C1C(c2ccccc2)C(C#N)=C(C(=C=[N-])C#N)NC1(O)C1CC1 (centres undefined) | · | -18.5 | · | 42.8* | · | 4.9 | 30.1*
C/C=C(\C)C(=O)OC1[C@H](OC(C)=O)C2(CO)C(CC1(C)C)C1=CCC3C4(C)CCC(O[C@@H]5O[C@H](C(=O)O)[C@@H](O[C@@H]6O[C@H](CO)[C@@H](O)[C@H](O)[C@H]6O)[C@H](O)[C@H]5O[C@H]5O[C@H](CO)[C@@H](O)[C@H](O)[C@H]5O)[C@](C)(CO)C4CCC3(C)[C@]1(C)C[C@H]2O (some centres undefined) | · | 105.8* | · | · | · | · | ·
O=C(O)CCCCC1SCC2NC(=O)NC21 (centres undefined) | 1.2 | -35.5 | -1.3 | 37.7* | -1.6 | 5.1 | 24.7*
COc1ccc2c(c1)C[C@@H](CON1C(C)(C)CCCC1(C)C)N2S(=O)(=O)c1ccc(C)cc1 | 9.0 | · | · | · | · | · | ·
C1CCN2C[C@@H]3C[C@H](CN4CCCC[C@@H]34)[C@H]2C1 | -2.6 | · | · | · | · | · | ·
